Shown are actives, neighbours in structure and some others; about 2.3% of the full set was active somewhere.
STEP inh = STEP (human) phosphatase inhibition; recombinant STEP, OMFP fluorogenic substrate, fluorescence; inhibition, % at 20 µM; 360,000 compounds, 0.25% hits;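 active = inhibition at 20 µM, scaled per plate between control wells, above about 37%, limit read from the data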;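 also: 0% = DMSO with enzyme and substrate and 100% = substrate only without enzyme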
Target sequence (P54829 whole entry, looked up): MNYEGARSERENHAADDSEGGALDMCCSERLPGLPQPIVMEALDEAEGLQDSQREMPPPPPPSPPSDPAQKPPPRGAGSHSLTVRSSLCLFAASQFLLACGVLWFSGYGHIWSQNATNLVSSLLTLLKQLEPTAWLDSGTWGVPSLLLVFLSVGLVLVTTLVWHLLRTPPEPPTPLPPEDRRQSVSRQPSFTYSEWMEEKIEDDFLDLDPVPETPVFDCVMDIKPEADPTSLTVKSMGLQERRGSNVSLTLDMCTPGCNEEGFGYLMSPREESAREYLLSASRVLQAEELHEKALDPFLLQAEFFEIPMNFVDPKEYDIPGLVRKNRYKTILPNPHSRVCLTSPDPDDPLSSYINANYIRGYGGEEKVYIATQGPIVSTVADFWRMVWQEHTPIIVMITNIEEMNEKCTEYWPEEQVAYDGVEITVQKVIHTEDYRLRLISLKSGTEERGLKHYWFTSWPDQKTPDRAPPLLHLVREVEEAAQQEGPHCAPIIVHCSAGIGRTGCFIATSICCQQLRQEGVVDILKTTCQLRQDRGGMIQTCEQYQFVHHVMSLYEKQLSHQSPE
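Material: STEP (striatal-enriched tyrosine phosphatase) enzyme, cell-free | Medium: 50 mM Bis-Tris pH 6.0 with 2.5 mM DTT and 0.005% Tween 20 | Read-out: Percent inhibition scaled to no-enzyme and uninhibited-enzyme controls, plate-pattern corrected | Signal: Fluorescence read at 480 nm ex / 540 nm em | Times: 20 min reaction, room temperature, in the dark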
LMPTP inh = LMPTP (human) inhibition. inhibition, % at 20 µM. 360,000 compounds, 0.22% hits. AID 651560. recombinant LMPTP-A, OMFP fluorogenic substrate, fluorescence intensity. P24666;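 active = compounds that cut the enzyme signal by at least half of the control window in the single-dose screen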;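 also: plate controls were DMSO wells with enzyme plus substrate for no effect and substrate without enzyme for full effect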
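Test system: LMPTP-A phosphatase enzyme. Amount: LMPTP-A at 0.625 nM final in the reaction. Reagent: OMFP substrate, 400 µM final. Times: 50 min at room temperature. Signal: endpoint fluorescence intensity from OMFP dephosphorylation. Read-out basis: % inhibition. Benchmarks: no-enzyme and uninhibited controls.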
Scp1 inh = inhibitors of human Scp-1 phosphatase. Q9GZU7. Recombinant Scp1, phosphopeptide, malachite green phosphate absorbance. inhibition, % at 20 µM. 340,000 compounds, 0.88% hits;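 active = inhibition above about 50% at 20 µM, limit read from the data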;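 also: plate controls were DMSO wells with enzyme for no effect and wells lacking enzyme for full effect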
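System: SCP-1 catalytic domain; Reagent: Phospho 17-mer peptide substrate; Doses: one concentration, 20 µM, with 1.0% DMSO; Incubation: 45 min room-temperature reaction, 5 min colour, 30 min stabiliser; Signal: Phosphate-binding colour reagent, absorbance read at 630 nm.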
Rpn11 inh = blocks the human proteasome subunit Rpn11; O00487; human 26S proteasome, Ub4-pepOG fluorescence polarization; 20S core pre-blocked with epoxomicin; inhibition, % at 20 µM; 360,000 compounds, 0.59% hits;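 active = inhibition at 20 µM, scaled to each plate's controls, above about 33%, limit read from the data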
DNMT1 block = DNMT1 (human) enzyme inhibition | 360,000 compounds, 0.83% hits | P26358 | DNMT1 molecular beacon, Hinp1I cleavage, fluorescence | AID 588458 | inhibition (reported as % activation of signal), % at 10 µM; in the data active = inhibition above about 50%
SUMO1 PPI mod = modulators of human SUMO1-mediated protein-protein interactions. P63165. SUMO1 binding to a labelled peptide, TR-FRET, 1 h. inhibition, % at 20 µM. 360,000 compounds, 0.33% hits. AID 602429; in the data active = inhibition above about 37%
Target sequence (P63165 whole entry, looked up): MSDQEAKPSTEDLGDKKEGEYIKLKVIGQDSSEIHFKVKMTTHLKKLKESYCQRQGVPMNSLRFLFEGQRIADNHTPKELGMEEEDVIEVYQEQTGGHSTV
The depositor's hits bear a star; / = no result given.

SMILES | STEP inh | LMPTP inh | Scp1 inh | Rpn11 inh | DNMT1 block | SUMO1 PPI mod
O=C(Nc1nnc(CCc2ccccc2)s1)c1ccccc1 | -1.3 | -1.2 | 5.5 | -6.2 | 1.9 | 4.9
CC(=O)OCCc1[nH]c2ccccc2c1C | 3.0 | -3.1 | -1.0 | -1.5 | 3.6 | 4.3
CCN1/C(=C/C=C/c2sc3ccccc3[n+]2CC)Sc2ccccc21 | 3.1 | 62.4* | 3.8 | / | 28.9 | -31.2
Brc1ccc(C2Nc3cccc4cccc(c34)N2)s1 | 8.2 | 0.0 | -3.1 | -17.0 | 55.2* | 8.7
N#Cc1c(-c2ccccc2)nc(SCC(=O)N2c3ccccc3Sc3ccccc32)[nH]c1=O | -3.7 | 3.7 | -2.0 | 6.2 | 4.5 | 46.5*
CN(C)c1ccc([C@@H]2[C@@H]([N+](=O)[O-])[C@H]3C=Cc4ccccc4N3[C@H]2C(=O)c2ccc(Cl)cc2)cc1 | -0.4 | 2.8 | -5.3 | 69.2* | 5.8 | -21.1
O=[N+]([O-])c1ccc(O)c(/C=N/Nc2ncnc3c2cnn3-c2ccccc2)c1 | 10.4 | 50.1* | 11.5 | 20.0 | -21.5 | 19.4
COc1ccc(-c2nc3ccc(C)cn3c2NCc2ccccc2)cc1SC1CCCCC1 | 6.4 | 4.3 | 19.6 | 7.0 | 59.7* | -3.1
CC(=O)Oc1cc(C(=O)OCC(=O)NC23CC4CC(CC(C4)C2)C3)cc(OC(C)=O)c1OC(C)=O | 1.7 | 21.6 | 69.8* | 7.6 | 15.6 | 8.9
O=C(c1ccc(-c2nnc(Nc3cccc(Cl)c3)c3ccccc23)cc1)N1C[C@H]2C[C@H](C1)c1cccc(=O)n1C2 | 2.4 | 20.3 | 3.0 | 7.0 | 74.0* | 6.8
O=C(NC1CC1)c1cc(-c2ccco2)nc2ccccc12 | 19.8 | 51.4* | 80.5* | 1.3 | 90.2* | 40.4*
CN(C)c1ccc(-c2nc3ccccn3c2/N=C/c2ccc(Br)cc2)cc1 | 41.9* | 1.1 | -8.0 | -8.4 | -19.1 | -16.7
C/C(=N\Nc1ccc(C(=O)O)cc1)c1ccc(Br)cc1 | 30.3 | 3.4 | 52.3* | -7.2 | 42.6 | 1.4
Cc1cc(C)cc(NC(=O)c2ccc(CNc3c(N4CCOCC4)c(=O)c3=O)cc2)c1 | 2.2 | 0.7 | -2.8 | 16.6 | -4.2 | 42.1*
Cc1ccc2c(CN3CCN(S(=O)(=O)c4ccccc4C(F)(F)F)CC3)cc(=O)oc2c1C | 4.9 | 1.6 | 10.4 | -5.3 | 2.7 | 4.3
COc1ccc(NC(=O)CN2C(=O)/C(=C3\SC(=S)N(CCC(=O)O)C3=O)c3ccccc32)cc1 | 20.2 | 85.6* | 96.6* | -8.5 | 3.3 | 0.9
CC1=NN(c2ccc(Cl)c(C(=O)O)c2)C(=O)/C1=C\c1ccc(-c2ccc(C(=O)O)cc2)o1 | 20.7 | 1.2 | 81.2* | -7.3 | 27.9 | 13.5
c1ccc(CCc2cccnc2)cc1 | 1.2 | -0.4 | -6.8 | 0.8 | 0.2 | -1.3
O=C(Nc1ccc2c(c1)C(=O)c1ccccc1-2)c1ccccc1 | 0.3 | 18.8 | -12.4 | 1.6 | 46.1 | 15.7
O=C1C(=C(I)I)c2ccccc2-c2ccccc21 | 11.0 | 37.3 | 44.3 | 31.4 | 114.8* | 35.9*
O=S(=O)(O)c1cc(Cl)cc(N=Nc2ccc(O)cc2O)c1O | 3.2 | 50.0* | 73.1* | -18.2 | 68.4* | -13.9
O=C(N=Nc1c(O)[nH]c2ccc(F)cc12)c1ccc(NS(=O)(=O)c2cccs2)cc1 | 1.6 | 52.6* | -10.2 | -4.0 | 47.8 | -3.7
Cc1coc2c1C(=O)C(=O)c1c-2ccc2c1CCCC2(C)C | 3.1 | 8.5 | -4.3 | 3.1 | 51.9* | 9.2
NC(=O)C1CCN(C(=S)c2ccc(-c3ccc(Br)cc3)o2)CC1 | 95.2* | -1.1 | -2.5 | 0.5 | -0.9 | -6.6
O=C(O)COc1ccc(/C=N/NC(=O)c2ccc(-c3csc(Nc4ccc(Cl)cc4)n3)cc2)cc1 | 93.4* | 92.0* | 100.0* | 69.9* | -65.9 | 120.6*
SMILES | STEP inh | LMPTP inh | Scp1 inh | Rpn11 inh | DNMT1 block | SUMO1 PPI mod
CC(=O)Nc1cc(C(=O)O)ccc1S(=O)(=O)c1ccc(C)cc1 | -8.1 | 0.9 | 24.7 | -2.2 | 3.2 | -1.2
CN1CCN(c2nc(C(N)=O)cc(-c3ccccc3)n2)CC1 | 2.0 | -0.9 | -4.8 | 39.4* | 13.3 | 0.1
O=[N+]([O-])c1ccc(Cl)c2c1C1C=CCC1C(c1ccccn1)N2 (configuration not stated) | 3.9 | 14.3 | -3.2 | -17.5 | 51.4* | 17.2
COc1cccc(NC(=O)C2CCCC2)c1 | 1.0 | -0.9 | -8.2 | -1.9 | 3.4 | -2.6
CNc1cnc(-c2cccc(C(=O)N3CCOCC3)c2)cn1 | 0.6 | -2.1 | / | -6.8 | 5.2 | -1.4
COc1cc(OC)cc(C(=O)Nc2ccc(N3CCN(C(=O)c4cccs4)CC3)cc2)c1 | 3.1 | 2.6 | -2.4 | -0.9 | -4.3 | 42.3*
Cn1c(=O)c2c(nc(N3CCOCC3)n2C/C=C/c2ccccc2)n(C)c1=O | -2.4 | -0.4 | -6.2 | -1.5 | -0.2 | 5.0
CCCN1C(=O)CC(c2ccc(OC)c(OC)c2)C1=O (configuration not stated) | -0.7 | 47.1* | / | 10.9 | -3.4 | 2.3
NC(=O)c1ccc(-c2ccc(Br)cc2)o1 | -4.1 | 0.7 | -2.9 | -17.0 | -1.6 | -15.3
O=C(O)c1cccc(-n2cccc2/C=C2/NC(=O)N(c3ccc(Cl)cc3)C2=O)c1 | 93.9* | 81.4* | 80.6* | / | 86.7* | 106.5*
COc1ccc(-c2cc(C(=O)NN)n(-c3ccccc3)n2)cc1 | -0.7 | -1.1 | 2.6 | 0.8 | -7.8 | 4.2
CC(C)(C)c1ccc(C(=O)O[C@H]2[C@H](Cc3ccccc3)NS(=O)(=O)[C@H]3C[C@@H]4C=C[C@]23O4)cc1 | -1.4 | 0.6 | -5.8 | -1.2 | -12.6 | 0.2
CCCOc1ccc(C(=O)Nc2cc(S(=O)(=O)N3CCOCC3)ccc2N2CCN(CC)CC2)cc1OC | 0.3 | -8.4 | -1.7 | 4.6 | -2.6 | -16.1
CC(=O)c1ccc(OCCCC(=O)OCC(=O)Nc2ccc3[nH]c(=O)[nH]c3c2)cc1 | -2.0 | -1.8 | -2.8 | 0.3 | 0.1 | 75.8*
COC(=O)[C@H](C(C)C)N(Cc1ccccc1)S(=O)(=O)CCNC1CCCC1 | -3.9 | -0.1 | -1.3 | -0.7 | 0.0 | -2.4
Cc1cc(C(=O)Nc2cccc(C(=O)O)c2)c(C)o1 | -1.3 | -1.1 | 6.5 | 2.4 | 5.8 | 0.2
CCN1CCc2nc(N)sc2C1 | 96.4* | 1.1 | -11.7 | 3.6 | -1.6 | -1.7
Cc1cccc(C)c1-n1nnnc1C1c2ccccc2C(=O)N1CCc1ccc(O)cc1 (configuration not stated) | / | 0.6 | / | / | / | -0.7
Clc1cccc(Cl)c1Cn1cnc(=NCc2ccco2)c2[nH]cnc21 | 4.5 | 84.4* | 5.7 | 0.7 | 1.1 | 1.8

From PubChem BioAssay
